Some results are limits rather than exact numbers.

Assay [1] can be described thus: Antioxidant activity assessed as ferric ion reducing ability after 20 mins by FRAP assay. It counts as functional. In outline:
(§1)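 FRAP reagent: acetate buffer (300 mM, pH 3.6), TPTZ (10 mM in 40 mM HCl) and FeCl3 (20 mM) at 10:1:1, diluted to 1/3 with methanol and pre-warmed to 37 °C. Diluted compound added, 20 min at 37 °C, A593. Values read from FeSO4·7H2O calibration curve; quercetin as reference.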

Assay [2] deals with Radical scavenging activity. In words: Antioxidant activity assessed as DPPH free radical scavenging activity after 30 mins. The format is functional.
For another assay, the system named is K562. In words: Cytotoxicity against human K562 cells after 72 hrs by MTT assay. The format is functional, cell-based. To be noted: K562, 72 h. A digest of the protocol: (§2)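 MCF-7 grown as monolayer, K562 and MOLT-4 in suspension; seeded at 30,000, 40,000 and 40,000 cells/ml respectively and incubated overnight at 37 °C. Compounds dissolved in DMSO, diluted in medium, final DMSO ≤0.5%; cisplatin as reference.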

In the next assay the test system is MCF7. In words: Cytotoxicity against human MCF7 cells after 72 hrs by MTT assay. The format is functional, cell-based. To be noted: MCF7, 72 h. In outline:
as §2
A general note: Formazan colour is commonly taken as a measure of viable cells.

Another assay deals with MOLT-4. In words: Cytotoxicity against human MOLT4 cells after 72 hrs by MTT assay. Conditions: MOLT-4, 72 h. The format is functional, cell-based. In outline:
as §2

The species named for a further assay is Rattus norvegicus. In words: Reduction of total thiol content in Wistar rat liver mitochondria after 1 hr by DTNB method. It counts as functional. In outline:
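Wistar rat liver mitochondria isolated by differential centrifugation (1500 × g, then 10,000 × g, 10 min, 4 °C) and suspended in Tris-HCl 0.05 M/sucrose 0.25 M/KCl/MgCl2/Na2HPO4, pH 7.4. Protein by Bradford. Mitochondria (1 mg/mL) exposed 1 h to compound, then total thiols measured by DTNB at 412 nm against a GSH standard curve; mean ± SD, n = 3.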

Assay [3] can be described thus: Antioxidant activity assessed as ferric ion reducing ability after 20 mins by FRAP assay relative to quercetin. It counts as functional. In outline:
as §1

In general, IC50 refers to the midpoint of a concentration-inhibition curve. As to `O=C(/C=C/c1ccc2c(c1)OCO2)c1cc2cc(O)ccc2oc1=O`, the Activity in assay [1] amounted to 15.3 mM. Besides, the half-maximal inhibitory concentration (IC50) in assay [2] came to 480 µM; in the assay on K562, 14.6 µM; in the assay with MCF7, 9.7 µM; with MOLT-4, 2 µM.
`COc1cc(/C=C/C(=O)c2cc3ccc(O)cc3oc2=O)cc(OC)c1OC`: the values for the Activity (in assay [1]; in the assay listed under Rattus norvegicus) were 8.7 mM and “Dose-dependent effect”, respectively. For the same compound, the IC50 in assay [2] came out at 190 µM; in the assay with K562, 7.3 µM; with MCF7 it was 8.8 µM; in the assay with MOLT-4 it was 3.8 µM.
In the case of `COc1cccc(COc2ccc3cc(C(=O)/C=C/c4ccccc4)c(=O)oc3c2)c1`, the Activity in assay [1] amounted to 10.4 mM. The IC50 was 890 µM in assay [2], more than 100 µM in the assay with K562, 33.7 µM in the assay with MCF7 and more than 100 µM in the assay on MOLT-4.
As for `COc1cccc(COc2ccc3cc(C(=O)/C=C/c4cc(OC)ccc4OC)c(=O)oc3c2)c1`, in assay [1], the Activity turned out to be 9.5 mM. For the same compound, the IC50 in assay [2] is 750 µM; with K562, 35.1 µM; in the assay on MCF7, more than 100 µM; with MOLT-4, 13.8 µM.
On to `O=c1c(O)c(-c2ccc(O)c(O)c2)oc2cc(O)cc(O)c12` [QUERCETIN], for which the Activity in assay [1] was found to be 87.1 mM. For the same compound, the IC50 in assay [2] is 8.12 µM.
With `O=C(/C=C/c1ccc2c(c1)OCO2)c1cc2ccc(O)cc2oc1=O`, in assay [1], the Activity came out at 13.7 mM. Moreover, the IC50 in assay [2] was 540 µM; in the assay with K562, 31.7 µM; in the assay on MCF7 it was 38.9 µM; in the assay on MOLT-4 it was 26.2 µM.
Consider `COc1cccc(COc2ccc3cc(C(=O)/C=C/c4ccc(C)cc4)c(=O)oc3c2)c1`, for which the Activity in assay [1] turned out to be 6.6 mM. Further, the half-maximal inhibitory concentration (IC50) in assay [2] is 2630 µM; in the assay on K562, more than 50 µM; in the assay on MCF7 it was more than 50 µM; in the assay with MOLT-4, more than 50 µM.
Consider `COc1cccc(COc2ccc3cc(C(=O)/C=C/c4ccc5c(c4)OCO5)c(=O)oc3c2)c1`, for which the Activity in assay [1] was found to be 7.5 mM. In addition, the concentration for half-maximal inhibition (IC50) in assay [2] was 460 µM; with K562 it was 22.8 µM; with MCF7, more than 100 µM; with MOLT-4 it was more than 100 µM.
Take `O=C(/C=C/c1ccc2c(c1)OCO2)c1cc2cc(OCc3ccccc3)ccc2oc1=O`: the Activity in assay [1] came out at 12.6 mM. Further, the IC50 is 570 µM in assay [2], more than 50 µM with K562, more than 50 µM in the assay with MCF7 and more than 50 µM with MOLT-4.
For the compound `COc1cc(/C=C/C(=O)c2cc3cc(OCc4ccccc4)ccc3oc2=O)cc(OC)c1OC`, in assay [1], the Activity amounted to 8.1 mM. Besides, the concentration for half-maximal inhibition (IC50) in assay [2] came to 1150 µM; in the assay on K562, 66.4 µM; in the assay with MCF7, 26.5 µM; in the assay on MOLT-4, 10.3 µM.
Consider `COc1cc(/C=C/C(=O)c2cc3cc(O)ccc3oc2=O)cc(OC)c1OC`, for which, in assay [1], the Activity was 9.6 mM. The concentration for half-maximal inhibition (IC50) in assay [2] was found to be 180 µM; with K562 it was 8.8 µM; in the assay on MCF7 it was 10.9 µM; in the assay on MOLT-4, 3.9 µM.
As for `COC(=O)c1ccc(/C=C/C(=O)c2cc3ccc(O)cc3oc2=O)cc1`, the IC50 in the assay with K562 is 4.4 µM; with MCF7, 5.5 µM; with MOLT-4 it was 3.7 µM.
Take `COc1cccc(COc2ccc3cc(C(=O)/C=C/c4c(Cl)cccc4Cl)c(=O)oc3c2)c1`: the Activity in assay [1] is 5.3 mM. Also, the IC50 in assay [2] was 940 µM; in the assay with K562, 15.6 µM; with MCF7, 10.1 µM; in the assay with MOLT-4, 12.5 µM.
`COc1cccc(COc2ccc3cc(C(=O)/C=C/c4ccc(Cl)cc4Cl)c(=O)oc3c2)c1`: in assay [1], the Activity was 7.1 mM. Further, the 50% inhibitory concentration (IC50) in assay [2] came out at 480 µM.
For the compound `COc1cccc(/C=C/C(=O)c2cc3ccc(O)cc3oc2=O)c1OC`, the fold change (FC) in assay [3] came to 0.3. The results for the Activity (in assay [1]; in the assay listed under Rattus norvegicus) were 25.2 mM and “Dose-dependent effect”, respectively. Also, the half-inhibitory concentration (IC50) in assay [2] worked out at 150 µM; in the assay with K562 it was 14.6 µM; in the assay on MCF7, 16.6 µM; in the assay with MOLT-4, 7 µM.
`COc1cccc(COc2ccc3cc(C(=O)/C=C/c4cccc(OC)c4OC)c(=O)oc3c2)c1`: the Activity in assay [1] was determined as 7.6 mM. In addition, the IC50 worked out at 720 µM in assay [2], 45.5 µM in the assay with K562, 35.1 µM in the assay with MCF7 and 22.8 µM in the assay with MOLT-4.
In the same order, the values of `COc1ccc(/C=C/C(=O)c2cc3ccc(OCc4cccc(OC)c4)cc3oc2=O)cc1` are 14.3 mM, 930 µM, more than 100 µM, more than 100 µM and more than 100 µM.
Regarding `COc1cccc(/C=C/C(=O)c2cc3cc(OCc4ccccc4)ccc3oc2=O)c1OC`, the Activity in assay [1] turned out to be 4.4 mM. In addition, the concentration for half-maximal inhibition (IC50) in assay [2] amounted to 1270 µM; with K562 it was 48.9 µM; with MCF7, 21.3 µM; in the assay on MOLT-4 it was 23.6 µM.
Turning to `COC(=O)c1ccc(/C=C/C(=O)c2cc3cc(O)ccc3oc2=O)cc1`, the IC50 in the assay with K562 is 15.8 µM; in the assay with MCF7, 1.3 µM; in the assay on MOLT-4, 7.1 µM.
Take `COc1cccc(/C=C/C(=O)c2cc3cc(O)ccc3oc2=O)c1OC`: in assay [3], the fold change (FC) was determined as 0.3. In addition, the Activity in assay [1] was 25.7 mM. The half-maximal inhibitory concentration (IC50) was 160 µM in assay [2], 17.3 µM in the assay with K562, 8.8 µM in the assay with MCF7 and 6.7 µM in the assay with MOLT-4.

For the origin of these results see ChEMBL document CHEMBL2424586, “Polyoxygenated cinnamoylcoumarins as conformationally constrained analogs of cytotoxic diarylpentanoids: synthesis and biological activity” (Eur J Med Chem, 2013).
